Screens deposited in PubChem BioAssay by several laboratories.
Rows were chosen to be rich in hits. Some 4.1% of all compounds tested hit in one or more screens of this group.
Dynein cargo inh = inhibitors of GR-EGFP nuclear translocation, primary screen, dynein cargo transport inhibitor project, imaging, high-content, 3617.4 mouse cells; 0.47% of 220,000 active; z-score, hits read low; AID 1381, 2008; test concentration mostly 20 µM; stimulated with dexamethasone, 1 µM; active compounds read low;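 active means plate z-score of nuclear minus cytoplasmic receptor signal below a set negative limit, without overly bright fluorescence or cell loss, cut at about -3.5 in these data, passing the limit was not always enough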;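 further: z-score of nuclear minus cytoplasmic ring GR-EGFP intensity difference per well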
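Also added – dexamethasone, 1.0 µM final · Buffer or medium – tet-free, stripped-serum medium · Schedule – induction 48 h, compound 1 h, agonist 30 min · Detection – formaldehyde fixation, Hoechst nuclear stain, 10x automated fluorescence imaging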
ROMK mod = ROMK potassium channel modulators, primary screen, cell-based, thallium flux, MLSMR library; Tet-inducible ROMK, thallium flux fluorescence; actives lie on both sides; B-score at 10 µM; 2% of 130,000 active; AID 1918, 2009; ATP-sensitive inward rectifier potassium channel 1 (Homo sapiens), P48048;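 active means signal ratio slope over the read window, or its plate-corrected B-score, at least 3 SD from the plate mean, either direction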;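 further: B-score of the F/F0 ratio slope over 7 to 12 s after thallium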
Autophagy HCS = autophagy modulators in MEF cells, primary screen, imaging, high-content, MEF GFP-LC3 | MEF GFP-LC3 puncta imaging; test concentration mostly 10 µM | calls only at 10 µM (by protocol) | 0.98% of 190,000 active | AID 463193, 2010;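 active means percentage of spot-positive cells more than 3 SD above its plate mean, without a fluorescence outlier flag or 80% toxicity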;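 further: spot-positive cell cutoff set from DMSO-treated cells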
KCC2 mod = KCC2 cotransporter modulators, thallium flux, primary screen, cell-based, HEK293 KCC2, FluoZin-2 fluorescence, MLSMR. Solute carrier family 12 member 5 (Homo sapiens), Q9H2X9. KCC2 cells, thallium flux FluoZin-2 fluorescence. B-score of Tl+ flux slope (higher = more flux/activation; lower = inhibition) at 10 µM. 2.2% of 190,000 active. AID 1456, 2008;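 active means thallium flux slope and its plate-corrected score both differing from the plate sample mean at a set confidence after two filtering rounds, in either direction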;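 further: slope of fluorescence scaled to starting intensity during 10 to 20 s after thallium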
Target sequence (Q9H2X9 whole entry, looked up): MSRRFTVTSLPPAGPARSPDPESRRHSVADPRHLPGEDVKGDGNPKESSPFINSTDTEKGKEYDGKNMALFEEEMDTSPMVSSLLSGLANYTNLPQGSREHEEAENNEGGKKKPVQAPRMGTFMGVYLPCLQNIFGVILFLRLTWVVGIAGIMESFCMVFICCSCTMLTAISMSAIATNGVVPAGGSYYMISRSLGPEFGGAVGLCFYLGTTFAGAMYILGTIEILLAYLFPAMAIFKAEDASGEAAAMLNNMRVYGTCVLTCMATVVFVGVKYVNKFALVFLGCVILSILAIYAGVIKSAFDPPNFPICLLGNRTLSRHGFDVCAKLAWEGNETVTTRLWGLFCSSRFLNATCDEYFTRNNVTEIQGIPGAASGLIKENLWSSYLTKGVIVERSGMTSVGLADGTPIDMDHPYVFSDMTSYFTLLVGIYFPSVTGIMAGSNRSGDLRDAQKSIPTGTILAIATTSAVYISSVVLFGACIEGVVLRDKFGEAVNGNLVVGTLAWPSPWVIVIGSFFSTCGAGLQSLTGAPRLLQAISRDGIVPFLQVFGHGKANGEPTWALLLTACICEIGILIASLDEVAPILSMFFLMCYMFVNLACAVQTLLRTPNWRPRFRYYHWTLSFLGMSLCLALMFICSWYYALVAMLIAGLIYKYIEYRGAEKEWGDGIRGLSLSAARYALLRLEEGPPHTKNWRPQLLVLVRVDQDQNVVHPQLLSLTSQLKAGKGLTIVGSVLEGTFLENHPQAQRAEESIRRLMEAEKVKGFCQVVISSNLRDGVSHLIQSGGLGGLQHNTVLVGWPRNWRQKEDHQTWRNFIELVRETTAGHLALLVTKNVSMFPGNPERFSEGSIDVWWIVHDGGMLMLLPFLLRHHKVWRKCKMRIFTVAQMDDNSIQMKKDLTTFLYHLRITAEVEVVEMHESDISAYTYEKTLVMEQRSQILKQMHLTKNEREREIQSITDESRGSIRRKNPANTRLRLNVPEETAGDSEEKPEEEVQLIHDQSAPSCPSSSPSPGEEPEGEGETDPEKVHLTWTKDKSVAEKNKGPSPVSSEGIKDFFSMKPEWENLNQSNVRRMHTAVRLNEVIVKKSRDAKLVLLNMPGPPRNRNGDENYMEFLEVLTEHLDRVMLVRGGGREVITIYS
Redox H2O2 prof = compounds producing H2O2 with reducing agent – biochemical, NIH compound library profiling, artefact control for MLSCN library redox annotation, primary screen. DTT-dependent redox cycling H2O2, phenol red/HRP absorbance; 100% = 100 µM peroxide control, 0% = buffer. activation, % at 10 µM. 0.03% of 200,000 active. AID 878, 2007;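 active means activation of at least 50% relative to the plate's high and low controls in the primary single-dose screen; inactive means activation below 50%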;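 further: compound incubated with DTT at 0.8 mM final as the reducing agent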
* = called active by the depositor; i = inactive; / = no result shown; + = active, no number.

SMILES	Dynein cargo inh	ROMK mod	Autophagy HCS	KCC2 mod	Redox H2O2 prof
CN(CCCNC(=O)CSc1cc(=O)n(C)c2ccc(Cl)cc12)Cc1ccccc1	0.18	/	i	-0.029	-1
O=C(O)CC/C(=C\c1cc([N+](=O)[O-])ccc1Cl)c1nc2ccccc2s1	0.39	/	i	-10*	0
CCC(C)(C)c1ccc(OCCCC[n+]2ccc(C)cc2)c(C(C)(C)CC)c1	-3.6*	-5.9*	i	-1.2	-1
COC(=O)C1CCN(CC(=O)NC(=O)NC2CCCCC2)CC1	-0.28	0.42	i	0.72	0
Cc1[nH]c(-c2ccccn2)nc(=S)c1Cl	0.27	3.5*	/	63*	/
CC/C(=N\NC(=S)Nc1cc(C)ccc1C)c1ccc(OC(F)F)cc1	-0.55	-0.7	i	7.7*	0
O=C(CC1SC(=O)N(Cc2ccccc2Cl)C1=O)Nc1nccs1 (stereo unspecified)	-0.93	/	/	/	/
Nc1nonc1-c1nc2ccccc2n1Cc1ccccc1	0.78	-1.8	+	/	1
Cc1ccccc1C(=O)N1CCc2ccccc2C1	-1.3	/	i	-0.67	1
CCOc1ccccc1NC(C)C(=O)Nc1cc(C(F)(F)F)ccc1N1CCOCC1 (stereo unspecified)	2.9	/	i	-1.6	1
COc1ccc(C2N(Cc3ccccc3)CCN2Cc2ccccc2)cc1[N+](=O)[O-]	0.94	0.87	+	-0.84	-1
N#C/C(=N\Nc1ccc(Cl)cc1)C(=O)c1ccccc1	0.87	2.8*	i	-3.5*	0
Nc1ccc2c(c1)N=[N+]([O-])c1cc(N)ccc1C2	0.27	/	/	-0.087	/
CC(=O)c1ccc(NC(=O)Nc2ccc3c(c2)nc(C)n3C)cc1	-0.67	-0.81	+	0.12	0
CC(C)CC(NS(=O)(=O)c1ccccc1)C(=O)O (stereo unspecified)	0.16	0.63	i	/	0
Cn1c(/C(C#N)=C(\O)CN2CCN(Cc3ccccc3)CC2)nc2ccccc21	-0.49	-1.1	i	-6.1*	1
O=C(O)C1=C[C@@H](c2csc3ccccc23)C[C@@H](OCc2ccc(CO)cc2)O1	1.4	/	i	-3.1*	0
CCOC(=O)C1CCCN(CCC(=O)Nc2cccc(C)c2)C1 (stereo unspecified)	1.1	/	+	0.32	0
CC(=O)c1c(N)[nH]c(-c2ccccc2)nc1=S	1.3	4.4*	i	/	0
Cc1cc(S(=O)(=O)Nc2c(C)ccc3nsnc23)ccc1F	-0.68	/	i	0.46	-3
CCn1c(SCC(=O)N2CCCC2)nc2c1c(=O)n(C)c(=O)n2C	0.9	/	i	/	-1
C#C[C@]1(O)CC[C@H]2[C@@H]3CCc4cc(OC)ccc4[C@H]3CC[C@@]21C	0.86	/	+	-0.34	0
CCN(CC)c1ccc(/C=N/n2c(-c3ccccc3Br)n[nH]c2=S)cc1	0.32	1.3	/	-0.03	/
Cc1sc(N2C(=O)C3C4C=CC(C4)C3C2=O)c(C#N)c1C (stereo unspecified)	-1.4	/	i	-0.76	0
CN1CCN(C2=C(Cl)C(=O)N(Cc3ccccc3)C2=O)CC1	-2.6	-0.72	i	0.22	2
SMILES	Dynein cargo inh	ROMK mod	Autophagy HCS	KCC2 mod	Redox H2O2 prof
COc1ccc(CSCC(=O)N/N=C/c2ccccc2O)cc1	1.9	-0.92	+	0.7	-1
CN1/C(=C\C=C(/C#N)C(=O)Nc2ccc(Cl)cc2)C(C)(C)c2ccccc21	-0.099	/	+	i	3
COc1cc(C(c2c(C)[nH][nH]c2=O)c2c(C)[nH][nH]c2=O)cc(OC)c1OC	1.7	1.2	+	-0.7	0
CCOC(=O)C(=NCCCN(C)C)NNc1ccc(Br)cc1	-0.29	/	i	-0.58	0
COc1ccc(CNC[C@@H](CCCCN(C)Cc2ccc(OC)cc2)N2C[C@H](c3ccccc3)N(CCc3ccc(Cl)c(Cl)c3)C(=O)C2=O)cc1	4.1	/	+	0.65	0
COC(=O)c1cn(NC(=O)C2CCC(C)CC2)c(=O)c2ccccc12 (stereo unspecified)	-0.23	/	i	-0.084	-5
COc1ccc(/C=C(/NC(=O)c2ccccc2)c2nc3ccccc3[nH]2)cc1OC	1.5	/	i	-0.06	1
CCOC(=O)Cc1csc(NC(=O)c2ccc(Br)s2)n1	0.41	/	i	0.28	0
COC(=O)Cc1c(O)ccn(Cc2ccc(F)cc2)c1=O	0.93	1*	i	1.5	-4
Cc1cc(C(F)(F)F)c(C#N)c(SCC(=O)Nc2nc3cc(Br)ccc3s2)n1	0.51	/	+	0.7	1
CC1C/C(=C\c2cccnc2)C(=O)/C(=C/c2cccnc2)C1 (stereo unspecified)	-6.4*	-6.1*	i	-0.18	0
COc1cccc(N=Nc2c(N)[nH]n3c(=O)c4c(nc23)CCCC4)c1	-0.034	/	+	-0.03	1
Cc1ccccc1Nc1nc(N)nc(CN2CCN(C(=O)c3ccccc3)CC2)n1	0.4	0.77	i	0.037	-3
COC(=O)c1ccc2c(=O)n(CC3CCCO3)c(SCC(=O)Nc3ccccc3OC)nc2c1 (stereo unspecified)	0.3	-0.082	+	-0.18	2
O=C(Nc1ccc(F)cc1)C1=CC(=O)N2CCN=C2S1	-0.97	-0.59	i	0.38	0
COc1ccc(C(=O)NC(=S)Nc2nc(C)cc(C)n2)cc1Br	-1.1	/	/	-0.099	/
CCOc1ccc(N2C(=O)CC(Sc3nnnn3-c3ccccc3)C2=O)cc1 (stereo unspecified)	-3.2	-0.26	+	0.23	-1
Cc1ccc(C)c(NC(=S)NNC(=O)c2csc3c2CCCC3)c1	-1.3	-0.73	i	79*	-1
CC(C)Cn1c(N)c(C(=O)COC(=O)c2cnc(Cl)c(Cl)c2)c(=O)n(C)c1=O	-1.3	-1.5	i	-0.9	0
O=C(N/N=C/c1ccc(N2CCOCC2)o1)c1cccc([N+](=O)[O-])c1	0.22	0.14	i	1.3	-1
Fc1ccccc1CSc1ncnc2sc3c(c12)CCCC3	-0.2	-0.76	i	1.2	1
CCOC(=S)SCc1cn2cccc(C)c2n1	-1.1	0.43	i	-1.1	-1
COCc1cc(=O)[nH]c(Nc2nc3ccc(C)cc3o2)n1	0.92	-0.98	+	-1	1
CSc1nc(N)nc(SCC(=O)c2ccccc2)c1C#N	3.2	/	+	0.082	0
Cc1ccc(SCC(=O)Nc2ccc(N3CCN(C)CC3)c(F)c2)c(C)c1	-0.44	-0.065	i	-0.73	0
CCOC(=O)CC(=O)CSc1nc2c(cc1C#N)CCCCC2	-0.57	-1.4	i	-0.23	2
Cc1ccccc1NC(=S)N(Cc1ccccc1)Cc1cccnc1	-0.27	-0.64	i	-0.26	-2
O=[N+]([O-])c1ccc(Oc2cccc(Br)c2)c2ccncc12	-1.2	-0.39	+	/	0
